Measurements published in ChEMBL document CHEMBL2163244, “Structure-guided design, synthesis and biological evaluation of novel DNA ligase inhibitors with in vitro and in vivo anti-staphylococcal activity” (Bioorg Med Chem Lett, 2012).
≈ marks a conversion by molar mass, not a printed value. Calls of active or inactive are those of the source. The calls are words filed in the database; no cut-off is given here.

Legend:
[1] = Inhibition of Streptococcus pneumoniae NAD-dependent DNA ligase assessed as equilibrium dissociation constant
[2] = Inhibition of Escherichia coli NAD-dependent DNA ligase
DNA ligase = DNA ligase (Staphylococcus aureus, UniProt Q9AIU7); experiment: Inhibition of Staphylococcus aureus NAD-dependent DNA ligase
Escherichia coli [3] = experiment: Antibacterial activity against tolC/rfaC-deficient Escherichia coli harboring ligA251 mutant and pECLigA; format: functional
Method in brief: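 MIC read-out. The strain is the isogenic ligA251 E. coli strain, over-producing wild-type LigA from plasmid pECLigA, which gives high ligation activity.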

Escherichia coli [4] = experiment: Antibacterial activity against tolC/rfaC-deficient Escherichia coli; format: functional
Escherichia coli [5] = experiment: Antibacterial activity against tolC/rfaC-deficient Escherichia coli harboring ligA251 mutant; format: functional
Method in brief: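 MIC read-out. The E. coli strain carries only the ligA251 allele (L15F exchange), which gives more than 20-fold reduced ligation activity and sensitizes it to LigA inhibitors.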

[6] = Selectivity ratio of IC50 for Streptococcus pneumoniae NAD-dependent DNA ligase to IC50 for Staphylococcus aureus NAD-dependent DNA ligase
Saccharomyces cerevisiae = experiment: Antifungal activity against Saccharomyces cerevisiae A136 expressing ATP-dependent DNA ligase by CLSI dilution method; format: functional
Escherichia coli [7] = experiment: Antibacterial activity against Escherichia coli ATCC 25922 by CLSI dilution method; format: functional
Klebsiella pneumoniae = experiment: Antibacterial activity against Klebsiella pneumoniae T6474 by CLSI dilution method; format: functional
Acinetobacter baumannii = experiment: Antibacterial activity against Acinetobacter baumannii T6474 by CLSI dilution method; format: functional
Moraxella catarrhalis = experiment: Antibacterial activity against Moraxella catarrhalis A894 by CLSI dilution method; format: functional
Pseudomonas aeruginosa = experiment: Antibacterial activity against Pseudomonas aeruginosa ATCC 27853 by CLSI dilution method; format: functional
Clostridioides difficile = experiment: Antibacterial activity against Clostridium difficile ATCC A1148 by CLSI dilution method; format: functional
Streptococcus pneumoniae [8] = experiment: Antibacterial activity against Streptococcus pneumoniae ATCC 49619 by CLSI dilution method; format: functional
Enterococcus faecalis = experiment: Antibacterial activity against Enterococcus faecalis ATCC 29212 by CLSI dilution method; format: functional
Enterococcus faecium = experiment: Antibacterial activity against Enterococcus faecium A949 by CLSI dilution method; format: functional
Staphylococcus aureus [9] = experiment: Antibacterial activity against Staphylococcus aureus ATCC 25923 by CLSI dilution method in presence of 50% human serum; format: functional
Method in brief: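 MIC determined in the presence of 50% human serum.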

Staphylococcus aureus [10] = experiment: Antibacterial activity against Staphylococcus aureus ATCC 25923 by CLSI dilution method; format: functional
Staphylococcus aureus [11] = experiment: Antibacterial activity against Staphylococcus aureus A798 by CLSI dilution method; format: functional
Staphylococcus aureus [12] = experiment: Antibacterial activity against […]-sensitive Staphylococcus aureus DM 11823; format: functional
Staphylococcus aureus [13] = experiment: Bacteriostatic activity against […]-sensitive Staphylococcus aureus DM 11823 in mouse neutropenic thigh infection model at 100 mg/kg, sc administered 2 hrs post infection measured after 24 hrs; format: functional, organism-based; parameters: dose 100 mg/kg
Method in brief: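 Neutropenic murine thigh infection with a quinolone-sensitive laboratory descendant of S. aureus DSM 11823. Inoculum 2×10^3 cfu given i.m. Compound given once at 100 mg/kg s.c., 2 h post-infection, in 5% DMSO/15% Solutol HS15 in water. Bacterial burden assessed 24 h after infection.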

[14] = AUC (0 to 24 hrs) in mouse at 10 mg/kg, sc; format: ADME, organism-based; parameters: time < 24 hr, dose 10 mg/kg, route subcutaneous; settings: plasma
[15] = Cmax in mouse at 10 mg/kg, sc; format: ADME, organism-based; parameters: dose 10 mg/kg, route subcutaneous; settings: in vivo
[16] = Fraction unbound in mouse plasma at 10 mg/kg, sc; format: ADME, organism-based; parameters: dose 10 mg/kg, route subcutaneous
[17] = Terminal half life in mouse at 10 mg/kg, sc; format: ADME, organism-based; parameters: dose 10 mg/kg, route subcutaneous; settings: in vivo, read-out: beta t1/2 (converted)
Rattus norvegicus [18] = experiment: fAUC (0 to 24 hrs) in rat at 1 mg/kg, po; format: ADME, organism-based; parameters: dose 1 mg/kg, route oral; settings: in vivo
[19] = Fraction unbound in rat plasma at 0.1 mg/kg, iv and 1 mg/kg, po; format: ADME, organism-based
Rattus norvegicus [20] = experiment: fAUC (0 to infinity) in rat at 0.1 mg/kg, iv; format: ADME, organism-based; parameters: dose 0.1 mg/kg, route intravenous; settings: in vivo
Method in brief: (§1)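 Rat intravenous PK: 0.1 mg/kg dose in 5% DMSO/28.5% HPBCD in water. Total plasma clearance is in mL/min/kg. Volume of distribution at steady state is in L/kg.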

[21] = AUC (0 to 24 hrs) in rat at 1 mg/kg, po; format: ADME, organism-based; parameters: time < 24 hr, dose 1 mg/kg, route oral; settings: plasma
[22] = Cmax in rat at 1 mg/kg, po; format: ADME, organism-based; parameters: dose 1 mg/kg, route oral; settings: in vivo
[23] = Terminal half life in rat at 0.1 mg/kg, iv and 1 mg/kg, po; format: ADME, organism-based; settings: in vivo, read-out: beta t1/2 (converted)
[24] = Total plasma clearance in rat at 0.1 mg/kg, iv and 1 mg/kg, po; format: ADME, organism-based; method in brief: as §1
[25] = Volume of distribution at steady state in rat at 0.1 mg/kg, iv and 1 mg/kg, po; format: ADME, organism-based; settings: in vivo, read-out: Vdss; method in brief: as §1
[26] = Oral bioavailability in rat at 1 mg/kg; format: ADME, organism-based; settings: in vivo
[27] = Intrinsic clearance in rat hepatocytes measured per 10^6 cells; format: ADME, cell-based, Hepatocyte; settings: read-out: CLH
Cytochrome P450 3A4 = Cytochrome P450 3A4 (Homo sapiens, UniProt P08684); experiment: Inhibition of human CYP3A4; format: ADME
Cytochrome P450 2D6 = Cytochrome P450 2D6 (Homo sapiens, UniProt P10635); experiment: Inhibition of human CYP2D6; format: ADME
Cytochrome P450 2C9 = Cytochrome P450 2C9 (Homo sapiens, UniProt P11712); experiment: Inhibition of human CYP2C9; format: ADME
[28] = target: T1, Dihydrofolate reductase (Homo sapiens) (UniProt P00374); experiment: Inhibition of human DHFR
T1 sequence (whole entry): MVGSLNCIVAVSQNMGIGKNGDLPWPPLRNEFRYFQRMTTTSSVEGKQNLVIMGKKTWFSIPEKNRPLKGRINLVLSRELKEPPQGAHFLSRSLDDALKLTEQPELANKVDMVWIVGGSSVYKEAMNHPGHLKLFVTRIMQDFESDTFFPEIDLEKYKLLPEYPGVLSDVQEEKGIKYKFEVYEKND

[29] = target: DNA ligase 1 (Homo sapiens) (UniProt P18858); experiment: Inhibition of human DNA Ligase 1
Haemophilus influenzae = experiment: Antibacterial activity against wild type Haemophilus influenzae A921 by CLSI dilution method; format: functional
Staphylococcus aureus [30] = experiment: Antibacterial activity against wild type Staphylococcus aureus ATCC 29213 by CLSI dilution method; format: functional
Streptococcus pneumoniae [31] = experiment: Antibacterial activity against wild type Streptococcus pneumoniae A-216 by CLSI dilution method; format: functional
[32] = AUC (0 to infinity) in rat at 0.1 mg/kg, iv; format: ADME, organism-based; parameters: time infinity, dose 0.1 mg/kg, route intravenous; settings: plasma; method in brief: as §1
[33] = Intrinsic clearance in rat liver microsomes; format: ADME, Microsome; settings: read-out: CLH

Chain of Cytochrome P450 2D6 (P10635 whole entry): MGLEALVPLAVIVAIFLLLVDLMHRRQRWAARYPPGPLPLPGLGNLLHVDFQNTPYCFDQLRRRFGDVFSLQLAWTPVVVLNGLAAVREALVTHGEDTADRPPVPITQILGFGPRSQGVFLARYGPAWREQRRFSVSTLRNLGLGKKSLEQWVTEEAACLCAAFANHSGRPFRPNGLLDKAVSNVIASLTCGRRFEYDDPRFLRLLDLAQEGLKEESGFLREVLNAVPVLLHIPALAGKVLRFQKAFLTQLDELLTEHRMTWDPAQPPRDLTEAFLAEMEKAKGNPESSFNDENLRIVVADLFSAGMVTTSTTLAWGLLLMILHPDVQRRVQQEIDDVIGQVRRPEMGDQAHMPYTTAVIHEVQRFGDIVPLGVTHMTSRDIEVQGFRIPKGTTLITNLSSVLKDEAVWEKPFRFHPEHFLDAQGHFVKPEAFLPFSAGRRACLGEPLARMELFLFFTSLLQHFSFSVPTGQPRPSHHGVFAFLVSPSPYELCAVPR
Chain of Cytochrome P450 3A4 (P08684 whole entry): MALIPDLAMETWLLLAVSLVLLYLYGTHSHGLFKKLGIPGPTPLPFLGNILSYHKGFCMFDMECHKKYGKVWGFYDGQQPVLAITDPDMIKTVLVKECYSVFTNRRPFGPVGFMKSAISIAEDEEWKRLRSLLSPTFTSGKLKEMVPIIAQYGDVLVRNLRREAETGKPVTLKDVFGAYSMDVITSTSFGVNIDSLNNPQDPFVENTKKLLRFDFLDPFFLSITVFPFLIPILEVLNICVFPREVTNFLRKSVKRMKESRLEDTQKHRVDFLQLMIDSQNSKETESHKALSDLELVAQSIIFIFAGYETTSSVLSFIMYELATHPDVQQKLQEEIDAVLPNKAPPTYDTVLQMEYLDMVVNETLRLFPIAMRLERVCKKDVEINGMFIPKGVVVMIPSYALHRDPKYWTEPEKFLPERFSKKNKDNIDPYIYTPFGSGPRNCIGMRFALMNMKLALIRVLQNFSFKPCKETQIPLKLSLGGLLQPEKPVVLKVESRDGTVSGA
Chain of Cytochrome P450 2C9 (P11712 whole entry): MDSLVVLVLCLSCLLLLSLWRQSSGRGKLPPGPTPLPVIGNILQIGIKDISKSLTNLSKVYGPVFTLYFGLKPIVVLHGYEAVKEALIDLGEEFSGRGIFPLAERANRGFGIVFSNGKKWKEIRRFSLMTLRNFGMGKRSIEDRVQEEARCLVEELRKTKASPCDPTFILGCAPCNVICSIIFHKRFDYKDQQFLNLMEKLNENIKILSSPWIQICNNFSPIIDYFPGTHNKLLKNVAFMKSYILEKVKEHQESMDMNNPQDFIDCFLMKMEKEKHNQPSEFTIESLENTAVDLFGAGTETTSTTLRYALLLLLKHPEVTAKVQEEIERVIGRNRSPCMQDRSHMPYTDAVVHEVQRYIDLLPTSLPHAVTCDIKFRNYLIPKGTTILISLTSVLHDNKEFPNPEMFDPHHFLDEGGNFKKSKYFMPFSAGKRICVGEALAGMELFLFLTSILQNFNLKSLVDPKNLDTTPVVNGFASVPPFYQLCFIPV
Chain of DNA ligase 1 (Homo sapiens) (P18858 whole entry): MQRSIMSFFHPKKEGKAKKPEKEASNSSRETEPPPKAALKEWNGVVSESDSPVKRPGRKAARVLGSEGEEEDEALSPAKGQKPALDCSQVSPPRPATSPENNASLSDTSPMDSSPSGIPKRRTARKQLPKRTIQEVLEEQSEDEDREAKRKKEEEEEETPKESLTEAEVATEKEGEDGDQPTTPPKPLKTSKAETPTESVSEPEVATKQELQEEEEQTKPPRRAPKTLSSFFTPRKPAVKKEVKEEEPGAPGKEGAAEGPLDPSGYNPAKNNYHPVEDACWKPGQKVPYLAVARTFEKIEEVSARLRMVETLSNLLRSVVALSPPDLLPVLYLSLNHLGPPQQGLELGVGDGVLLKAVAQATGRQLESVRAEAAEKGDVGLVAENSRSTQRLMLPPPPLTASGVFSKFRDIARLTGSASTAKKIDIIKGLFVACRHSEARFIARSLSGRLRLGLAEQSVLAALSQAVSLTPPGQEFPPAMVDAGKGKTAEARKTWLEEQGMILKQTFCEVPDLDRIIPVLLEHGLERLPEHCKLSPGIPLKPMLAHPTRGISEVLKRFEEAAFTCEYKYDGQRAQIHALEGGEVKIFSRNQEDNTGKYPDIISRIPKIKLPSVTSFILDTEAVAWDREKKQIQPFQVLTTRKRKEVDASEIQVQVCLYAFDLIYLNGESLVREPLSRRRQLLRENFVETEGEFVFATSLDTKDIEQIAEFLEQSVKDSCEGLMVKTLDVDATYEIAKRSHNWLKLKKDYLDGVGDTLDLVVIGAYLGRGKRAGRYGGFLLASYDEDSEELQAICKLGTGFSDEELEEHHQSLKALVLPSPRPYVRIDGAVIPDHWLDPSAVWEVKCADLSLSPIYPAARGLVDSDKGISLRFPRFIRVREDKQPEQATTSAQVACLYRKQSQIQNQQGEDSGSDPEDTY
Chain of DNA ligase (Q9AIU7 whole entry): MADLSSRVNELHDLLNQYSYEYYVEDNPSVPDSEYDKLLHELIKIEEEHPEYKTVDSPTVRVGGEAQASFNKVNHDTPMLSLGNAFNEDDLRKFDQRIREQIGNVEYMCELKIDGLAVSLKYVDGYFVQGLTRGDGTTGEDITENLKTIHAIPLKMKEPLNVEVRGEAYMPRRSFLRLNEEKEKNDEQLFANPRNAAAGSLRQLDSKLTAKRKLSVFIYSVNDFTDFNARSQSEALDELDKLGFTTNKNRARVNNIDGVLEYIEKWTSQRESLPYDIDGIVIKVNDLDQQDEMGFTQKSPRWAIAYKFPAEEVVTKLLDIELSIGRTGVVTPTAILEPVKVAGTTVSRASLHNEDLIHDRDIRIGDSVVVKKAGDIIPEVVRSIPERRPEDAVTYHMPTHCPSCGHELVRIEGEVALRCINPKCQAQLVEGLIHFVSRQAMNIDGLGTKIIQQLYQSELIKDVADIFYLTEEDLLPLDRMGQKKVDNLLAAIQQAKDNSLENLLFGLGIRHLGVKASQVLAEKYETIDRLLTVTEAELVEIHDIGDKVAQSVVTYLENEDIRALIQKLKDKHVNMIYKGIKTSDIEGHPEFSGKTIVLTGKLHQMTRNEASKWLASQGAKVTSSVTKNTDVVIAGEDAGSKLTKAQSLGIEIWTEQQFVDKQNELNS

Structure (SMILES): Nc1cc(-c2nc3ccccc3[nH]2)n[nH]c1=O
- Kd [1]: 20 µM
- IC50 [2]: > 25000 nM
- IC50 (DNA ligase): 2500 nM
- MIC (Escherichia coli [3]): 16 µg/mL (≈ 70.4 µM)
- MIC (Escherichia coli [4]): > 16 µg/mL
- MIC (Escherichia coli [5]): 8 µg/mL (≈ 35.2 µM)

Structure (SMILES): NC(=O)c1cc2cc(Br)c(C(F)(F)F)nc2nc1N
- Ratio IC50 [6]: 2
- MIC (Saccharomyces cerevisiae): > 32 µg/mL
- MIC (Escherichia coli [7]): > 32 µg/mL
- MIC (Klebsiella pneumoniae): > 32 µg/mL
- MIC (Acinetobacter baumannii): > 32 µg/mL
- MIC (Moraxella catarrhalis): 8 µg/mL (≈ 23.9 µM)
- MIC (Pseudomonas aeruginosa): > 32 µg/mL
- MIC (Clostridioides difficile): 8 µg/mL (≈ 23.9 µM)
- MIC (Streptococcus pneumoniae [8]): 16 µg/mL (≈ 47.7 µM)
- MIC (Enterococcus faecalis): 8 µg/mL (≈ 23.9 µM)
- MIC (Enterococcus faecium): > 32 µg/mL
- MIC (Staphylococcus aureus [9]): 2 µg/mL
- MIC (Staphylococcus aureus [10]): 1 µg/mL (≈ 2.98 µM)
- MIC (Staphylococcus aureus [11]): 1 µg/mL (≈ 2.98 µM)
- MIC (Staphylococcus aureus [12]): 0.5 µg/mL (≈ 1.49 µM)
- Activity (Staphylococcus aureus [13]): Active
- AUC(0-t) at 24 h [14]: 84500 ng·h/mL
- Cmax [15]: 7050 ng/mL
- fraction unbound [16]: 0.046
- half-life [17]: 174 min
- fAUC (Rattus norvegicus [18]): 0.171 mg·h/L
- fraction unbound [19]: 0.14
- fAUC (Rattus norvegicus [20]): 0.021 mg·h/L
- AUC(0-t) at 24 h [21]: 1220 ng·h/mL
- Cmax [22]: 410 ng/mL
- half-life [23]: 138 min
- clearance [24]: 11 mL/min/kg
- Vd [25]: 0.71 L/kg
- bioavailability [26]: 80%
- hepatocyte CLint [27]: 1.8 µL/min/1e6 cells
- IC50 (Cytochrome P450 3A4): > 50 µM
- IC50 (Cytochrome P450 2D6): > 50 µM
- IC50 (Cytochrome P450 2C9): > 50 µM
- inhibition [28]: inactive
- inhibition [29]: inactive
- MIC (Haemophilus influenzae): 0.125 µg/mL (≈ 0.373 µM)
- MIC (Staphylococcus aureus [30]): 1 µg/mL (≈ 2.98 µM)
- IC50 [2]: 300 nM
- MIC (Streptococcus pneumoniae [31]): 2 µg/mL (≈ 5.97 µM)
- MIC (Escherichia coli [4]): 2 µg/mL (≈ 5.97 µM)
- MIC (Escherichia coli [5]): 0.063 µg/mL (≈ 0.188 µM)
- AUC(0-inf) [32]: 150 ng·h/mL
- microsomal CLint [33]: 20 µL/min/mg
